Source: ChEMBL document CHEMBL1122187, “Synthesis and antiviral activity of certain carbamoylpyrrolopyrimidine and pyrazolopyrimidine nucleosides” (1982)

Columns and labels:
Assay type in all cases: functional, Chlorocebus sabaeus
Vero [1] = assay: Percentage plaque reduction was determined against Sandfly fever (SF) virus in african green monkey kidney (vero,V) at a conc of <25 ug/mL. Toxic level(320 ug/mL)
Method in brief: (§1)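 Infected Vero 24-well monolayers: virus adsorbed 1 h at 37 °C, then overlaid with agar holding dilutions of compound and incubated again at 37 °C with CO₂. Plaques were stained with crystal violet and counted. Inhibition was scored as % plaque reduction bands (10-30%, 31-60%, 61-90%), each tied to a drug concentration range.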

Vero [2] = assay: In vitro antiviral activity against vaccinia(VV) virus was determined in african green monkey kidney (vero,V) expressed as virus rating. Toxic level(320 ug/mL)
Method in brief: (§2)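 Cell monolayers (18 h) infected with 320 TCID50 of virus. Compound was added within 15–30 min at half-log dilutions from 1000 to 1 μg/mL. After 72 h at 37 °C in 5% CO2, CPE was scored 0–4 by microscopy. VR = sum of (virus control − treated) scores, halved at partially toxic levels, divided by 10 × test cups per drug level.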

Vero [3] = assay: Percentage plaque reduction was determined against yellow fever (YF) virus in african green monkey kidney (vero,V).Toxic level(320 ug/mL); 10-30
Vero [4] = assay: Percentage plaque reduction was determined against venezuelan equine encephalitis (VEE) virus in african green monkey kidney (vero,V) at a conc of 250-500 ug/mL. Toxic level(320 ug/mL)
Vero [5] = assay: Percentage plaque reduction was determined against venezuelan equine encephalitis (VEE) virus in african green monkey kidney (vero,V) at a conc of 100-250 ug/mL. Toxic level(320 ug/mL)
Vero [6] = assay: In vitro antiviral activity against herpes simplex type 1 (HSV-1) virus was determined in african green monkey kidney (vero,V) expressed as virus rating. Toxic level(320 ug/mL); method in brief: as §2
Vero [7] = assay: Percentage plaque reduction was determined against Sandfly fever (SF) virus in african green monkey kidney (vero,V) at a conc of 250-500 ug/mL. Toxic level(320 ug/mL)
Vero [8] = assay: Percentage plaque reduction was determined against rift valley fever(RVF) virus in african green monkey kidney (vero,V) at a conc of 250-500 ug/mL. Toxic level(320 ug/mL); 10-30
Vero [9] = assay: Percentage plaque reduction was determined against Sandfly fever (SF) virus in african green monkey kidney (vero,V) at a conc of 100-250 ug/mL. Toxic level(320 ug/mL)
Vero [10] = assay: Percentage plaque reduction was determined against venezuelan equine encephalitis (VEE) virus in african green monkey kidney (vero,V) at a conc of 25-100 ug/mL. Toxic level(320 ug/mL)
Vero [11] = assay: Percentage plaque reduction was determined against venezuelan equine encephalitis (VEE) virus in african green monkey kidney (vero,V) at a conc of <25 ug/mL. Toxic level(320 ug/mL)
Vero [12] = assay: In vitro antiviral activity against parainfluenza type 3(para 3) virus was determined in african green monkey kidney (vero,V) expressed as virus rating. Toxic level(320 ug/mL); method in brief: as §2
Vero [13] = assay: Percentage plaque reduction was determined against Sandfly fever (SF) virus in african green monkey kidney (vero,V) at a conc of 25-100 ug/mL. Toxic level(320 ug/mL)
Vero [14] = assay: Percentage plaque reduction was determined against venezuelan equine encephalitis (VEE) virus in african green monkey kidney (vero,V) at a conc of 25-100 ug/mL. Toxic level(1000 ug/mL)
Vero [15] = assay: Percentage plaque reduction was determined against venezuelan equine encephalitis (VEE) virus in african green monkey kidney (vero,V) at a conc of <25 ug/mL. Toxic level(1000 ug/mL)
Vero [16] = assay: Percentage plaque reduction was determined against rift valley fever(RVF) virus in african green monkey kidney (vero,V) at a conc of 250-500 ug/mL. Toxic level(1000 ug/mL); 10-30
Vero [17] = assay: Percentage plaque reduction was determined against Sandfly fever (SF) virus in african green monkey kidney (vero,V) at a conc of 25-100 ug/mL. Toxic level(1000 ug/mL); 61-90
Vero [18] = assay: Percentage plaque reduction was determined against yellow fever(YF) virus in african green monkey kidney (vero,V).Toxic level(1000 ug/mL); 61-90
Vero [19] = assay: In vitro antiviral activity against herpes simplex type 1 (HSV-1) virus was determined in african green monkey kidney (vero,V) expressed as virus rating. Toxic level(1000 ug/mL); method in brief: as §2
Vero [20] = assay: In vitro antiviral activity against vaccinia(VV) virus was determined in african green monkey kidney (vero,V) expressed as virus rating. Toxic level(1000 ug/mL); method in brief: as §2
Vero [21] = assay: Percentage plaque reduction was determined against pichinde(PICH) virus in african green monkey kidney (vero,V).Toxic level(1000 ug/mL); 10-30; method in brief: as §1
Vero [22] = assay: Percentage plaque reduction was determined against venezuelan equine encephalitis (VEE) virus in african green monkey kidney (vero,V) at a conc of 100-250 ug/mL. Toxic level(1000 ug/mL)
Vero [23] = assay: In vitro antiviral activity against parainfluenza type 3(para 3) virus was determined in african green monkey kidney (vero,V) expressed as virus rating. Toxic level(1000 ug/mL); method in brief: as §2
Vero [24] = assay: Percentage plaque reduction was determined against venezuelan equine encephalitis (VEE) virus in african green monkey kidney (vero,V) at a conc of 250-500 ug/mL. Toxic level(1000 ug/mL)
Vero [25] = assay: In vitro antiviral activity against herpes simplex type 1 (HSV-1) virus was determined in african green monkey kidney (vero,V) expressed as virus rating. Toxic level(>1000 ug/mL); method in brief: as §2
Vero [26] = assay: In vitro antiviral activity against parainfluenza type 3(para 3) virus was determined in african green monkey kidney (vero,V) expressed as virus rating. Toxic level(>1000 ug/mL); method in brief: as §2
Vero [27] = assay: In vitro antiviral activity against vaccinia(VV) virus was determined in african green monkey kidney (vero,V) expressed as virus rating. Toxic level(>1000 ug/mL); method in brief: as §2

SMILES: CSc1ncnc2c1cnn2[C@@H]1O[C@H](COC(C)=O)[C@@H](OC(C)=O)[C@H]1OC(C)=O
- Plaque reduction (Vero [1]): 0%
- Virus rating (Vero [2]): 0.5
- Plaque reduction (Vero [3]): 10%
- Plaque reduction (Vero [4]): 0%
- Plaque reduction (Vero [5]): 0%
- Virus rating (Vero [6]): 0
- Plaque reduction (Vero [7]): 0%
- Plaque reduction (Vero [8]): 10%
- Plaque reduction (Vero [9]): 0%
- Plaque reduction (Vero [10]): 0%
- Plaque reduction (Vero [11]): 0%
- Virus rating (Vero [12]): 0
- Plaque reduction (Vero [13]): 0%

SMILES: OC[C@H]1O[C@@H](C2=NNC3C(=S)N=CN=C23)[C@H](O)[C@@H]1O (stereo partly specified)
- Plaque reduction (Vero [14]): 0%
- Plaque reduction (Vero [15]): 0%
- Plaque reduction (Vero [16]): 10%
- Plaque reduction (Vero [17]): 61%
- Plaque reduction (Vero [18]): 61%
- Virus rating (Vero [19]): 0
- Virus rating (Vero [20]): 1
- Plaque reduction (Vero [21]): 10%
- Plaque reduction (Vero [22]): 0%
- Virus rating (Vero [23]): 1.1
- Plaque reduction (Vero [24]): 0%

SMILES: OC[C@H]1O[C@@H](c2n[nH]c3c(Cl)ncnc23)[C@H](O)[C@@H]1O
- Virus rating (Vero [2]): 1
- Virus rating (Vero [6]): 0
- Virus rating (Vero [12]): 1.3

SMILES: CSc1ncnc2c1ncn2[C@@H]1O[C@H](CO)[C@@H](O)[C@H]1O
- Virus rating (Vero [2]): 2
- Virus rating (Vero [6]): 1.7
- Virus rating (Vero [12]): 2.2

SMILES: OC[C@H]1O[C@@H](n2cnc3c(Cl)ncnc32)[C@H](O)[C@@H]1O
- Virus rating (Vero [19]): 0.4
- Virus rating (Vero [20]): 1.8
- Virus rating (Vero [23]): 0.4

SMILES: OC[C@H]1O[C@@H](n2ccc3c(S)ncnc32)[C@H](O)[C@@H]1O
- Virus rating (Vero [25]): 0.2
- Virus rating (Vero [26]): 1.1
- Virus rating (Vero [27]): 0.5
